# FN deposit inh – fibronectin deposition inhibition; AH1F fibroblasts, Alexa488-fibronectin deposition fluorescence, overnight; inhibition, % at 12.6 µM; actives 0.086% (n = 350,000);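 active = mean inhibition across replicates of 30% or more, regardless of how many single replicates reach that level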;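 note: positive control wells lacked labelled fibronectin entirely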
#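 Assay system: AH1F fibroblasts / Quantity: 10000 cells per well / Medium: DMEM plus 2% serum, read in PBS / Reagent: labelled fibronectin 24 nM / Dosing: single dose, pinned / Times: 1 h cell attachment, overnight exposure to compound and label / Signal: fluorescence, ex 485 nm, em 525 nm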
# A3G deaminase – blocks human APOBEC3G single-stranded DNA deamination. Q9HC16. AID 493012. actives 0.28% (n = 330,000). recombinant A3G, ssDNA deamination FAM/TAMRA fluorescence. inhibition, % at 20 µM;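 active = inhibition of at least 40% at 20 µM, with no more than 30% in the related APOBEC3A deaminase screen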;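 note: plate controls were DMSO wells with A3G for no effect and wells lacking A3G enzyme for full effect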
# Target sequence (Q9HC16 whole entry, looked up): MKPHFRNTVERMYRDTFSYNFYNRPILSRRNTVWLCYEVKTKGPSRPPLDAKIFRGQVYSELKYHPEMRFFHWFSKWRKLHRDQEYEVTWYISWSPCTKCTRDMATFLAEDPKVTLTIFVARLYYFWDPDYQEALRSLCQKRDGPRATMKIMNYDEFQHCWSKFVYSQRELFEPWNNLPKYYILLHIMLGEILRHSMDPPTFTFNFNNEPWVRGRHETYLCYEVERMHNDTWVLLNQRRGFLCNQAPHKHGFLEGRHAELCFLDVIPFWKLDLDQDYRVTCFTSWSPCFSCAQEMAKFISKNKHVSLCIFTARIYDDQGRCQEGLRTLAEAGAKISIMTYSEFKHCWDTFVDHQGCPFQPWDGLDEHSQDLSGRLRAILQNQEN
# ABHD5-PLIN5 inh – ABHD5-PLIN5 protein interaction inhibition; inhibition, % at 4 µM; actives 0.78% (n = 360,000); Q00G26+Q8WTS1; AID 602281; Split G. princeps luciferase complementation, luminescence, 4 h;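 active = inhibition above the mean inhibition across every tested compound plus 3 SD, cut at about 22% in these data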;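 note: 0% = DMSO only wells and the 100% control is not disclosed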
# APOBEC3A inh – human APOBEC3A DNA deaminase inhibition | recombinant A3A, FAM/TAMRA ssDNA deamination fluorescence | P31941 | actives 0.41% (n = 330,000) | inhibition, % at 20 µM;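 active = at least 40% inhibition at 20 µM here, with at most 30% in a related deaminase screen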;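 note: plate controls were A3A with DMSO for no effect and wells lacking A3A enzyme for full effect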
# Target sequence (P31941 whole entry, looked up): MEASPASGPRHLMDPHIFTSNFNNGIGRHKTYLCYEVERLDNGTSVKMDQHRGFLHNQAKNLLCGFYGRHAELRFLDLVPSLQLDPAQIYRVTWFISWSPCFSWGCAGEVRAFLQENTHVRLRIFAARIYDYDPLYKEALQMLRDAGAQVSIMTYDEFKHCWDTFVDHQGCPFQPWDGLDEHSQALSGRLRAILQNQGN
# ABHD5 PLIN5 conf – confirmation of human ABHD5-PLIN5 interaction inhibitors; shares compounds with ABHD5-PLIN5 inh; AID 651612; inhibition, % at 4 µM; actives 67% (n = 2,200); biochemical ABHD5-PLIN5 interaction, luminescence; in the data active = inhibition above about 23%;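 note: 0% = DMSO vehicle wells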
# HNF4 counter – HNF4 split-luciferase signal hit, counter-screen; inhibition, % at 4 µM; HNF4 dimerization, luminescence, biochemical; shares compounds with ABHD5-PLIN5 inh; actives 77% (n = 2,200); AID 651674;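 active = mean inhibition across replicate wells exceeding the computed hit threshold, cut at about 13% in these data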;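 note: light from luciferase halves that rejoin when HNF4 fusion proteins dimerize; 0% = DMSO only wells and the 100% control is not given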
# * = called active by the depositor; . = no result shown. Hits are enriched below; roughly 1.2% of the tested compounds scored in any of these assays.
SMILES,FN deposit inh,A3G deaminase,ABHD5-PLIN5 inh,APOBEC3A inh,ABHD5 PLIN5 conf,HNF4 counter
C[C@@H]1CN([C@H](C)CO)S(=O)(=O)c2ccc(-c3ccc(F)cc3)cc2O[C@@H]1CN(C)C(=O)Nc1ccc(F)cc1,-12,.,.,.,.,.
CC(=O)N(c1ccc2oc(=O)sc2c1)S(=O)(=O)c1ccc(C(=O)O)cc1,-7,6,25*,3,-42,82*
COc1ccc(CN=C2Nc3ccccc3CS2)cc1,4,0,37*,2,3,3
COc1ccc(C(=O)/C=C2\C(=O)Nc3ccc(Br)cc32)cc1,7,.,85*,.,97*,91*
O=C(N/N=C/c1ccncc1)c1cccs1,.,-5,-3,-1,.,.
C/C=C/c1cnc2c(c1)C(=O)N([C@@H](C)CO)C[C@H](C)[C@H](CN(C)C(=O)Nc1ccc(OC)cc1)O2,3,.,.,.,.,.
COc1cc(NC(=O)C/C(C)=N/NC(=O)C2CCCCC2)c(OC)cc1Cl,3,-5,8,-1,.,.
C=CS(=O)(=O)c1ccc(Oc2ccc(S(=O)(=O)C=C)cc2)cc1,22,-8,86*,5,100*,102*
Cc1cc(C(=O)N/N=C/c2ccc(Br)o2)n[nH]1,3,-2,2,-1,.,.
O=[N+]([O-])c1ccccc1-c1ccc(/C=N/n2cnnc2)o1,.,0,-5,3,.,.
Cc1ccc(C(=O)NCc2ccco2)cc1S(=O)(=O)N1CCCCC1,.,1,26*,9,13,8
COc1ccc(C(=O)/C=C/c2ccc(OC)c(O)c2)c(F)c1,.,-7,29*,-3,55*,50*
COc1ccc(OCc2n(CC(=O)OC3CC(C)CCC3C(C)C)c3ccccc3[n+]2C)cc1 (configuration not stated),8,6,39*,10,14,9
CC(C)NC(=O)N(C)C[C@H]1Oc2ccc(N(C)C)cc2C(=O)N(C)C[C@@H]1C,-19,.,.,.,.,.
C=C(C)[C@@H]1C2=CC(C(=O)OC)=C(C[C@H](C(=C)C)[C@H]3O[C@H]3C3=C[C@H]1OC3=O)O2,.,.,63*,.,87*,78*
O=C1C=CC(=O)N1CCCCCCCCCCN1C(=O)C=CC1=O,44*,.,58*,.,68*,106*
CC[C@@H](C)[C@H](NC(=O)OCc1ccccc1)c1nnc([C@@H](NC(=O)OCc2ccccc2)[C@@H](C)CC)o1,-7,-8,-16,-4,.,.
CCCC(=O)Nc1ccc2c(c1)C(=O)N(C)[C@H]1CC[C@H](CC(=O)O)O[C@H]1CO2,-2,.,.,.,.,.
CN(c1ccccc1)S(=O)(=O)c1ccc(NC(=O)c2ccccc2)cc1,3,-1,-3,0,.,.
O=c1c(C(c2ccccc2)c2c(O)nc3n(c2=O)CCS3)c(O)nc2n1CCS2,1,-2,25*,0,56*,59*
NCC[C@H]1CC[C@H](NC(=O)Nc2ccc(F)cc2)[C@@H](CO)O1,-9,.,.,.,.,.
COc1cc(/C=C(/C(=O)c2cccs2)c2nc3ccccc3[nH]2)ccc1O,.,3,35*,3,76*,68*
Cc1nc(C(C)NC(=O)c2cc(COc3ccc(C)c(C)c3)on2)c(C)s1 (configuration not stated),0,-4,29*,-3,2,10
CC(=O)/C=C/c1ccccc1O,4,-6,0,-2,.,.
Cc1cc(C(=O)NNC(=O)/C=C/c2ccco2)c(C)o1,-7,30,42*,30,66*,49*
SMILES,FN deposit inh,A3G deaminase,ABHD5-PLIN5 inh,APOBEC3A inh,ABHD5 PLIN5 conf,HNF4 counter
CO[C@@H]1CN(C)C(=O)c2ccc(NC(=O)C3CC3)cc2OC[C@@H](C)N(Cc2ccccc2)C[C@@H]1C,2,.,.,.,.,.
Cc1noc(C)c1NC(=O)N(C)C[C@@H]1OCc2ccccc2-c2ccccc2C(=O)N([C@@H](C)CO)C[C@H]1C,-4,.,.,.,.,.
CC1=NNC(=O)/C1=C\c1cn(-c2ccccc2)nc1-c1ccc(Cl)cc1,.,-8,32*,-1,56*,91*
CN1C2C=CC(=O)C1C1C(=O)N(c3ccccc3)C(=O)C12 (configuration not stated),0,.,44*,.,42*,44*
CNC(=O)/C(C#N)=C/c1ccc(-c2nc3ccccc3s2)o1,2,-10,35*,-3,6,4
O=[N+]([O-])c1cccc(-c2cc3ccccc3[nH]2)c1,7,-6,-10,-4,.,.
C=CCn1c(SCC(=O)N2CCOCC2)nc2scc(-c3ccco3)c2c1=O,.,17,33*,13,23*,49*
CCOC(=O)/C(=C\c1cccc(O)c1)c1nc2sc(C)c(C)c2c(=O)[nH]1,3,23,53*,0,85*,80*
CC(NC(=O)COC(=O)C1CCC1)c1ccccc1 (configuration not stated),4,2,23*,-6,4,1
C=C(NC(=O)C(=C)NC(=O)c1csc(C2=NC3c4csc(n4)C4NC(=O)c5csc(n5)C(C(C)(O)C(C)O)NC(=O)C5CSC(=N5)/C(=C/C)NC(=O)C(C(C)O)NC(=O)c5csc(n5)C3(CC2)NC(=O)C(C)NC(=O)C(=C)NC(=O)C(=C)NC(=O)C(C(C)C)NC2C=Cc3c(C(C)O)cc(nc3C2O)C(=O)OC4C)n1)C(N)=O (configuration not stated),-4,.,28*,.,66*,10
O=C(/C(=C/c1ccc(Cl)cc1)c1nc2ccccc2[nH]1)c1cccs1,.,-6,58*,-2,101*,94*
O=C(Nc1cccc(F)c1)N1CCCCN2[C@H](CO)[C@H](c3ccc(C#CC4CC4)cc3)[C@H]2C1,-3,.,.,.,.,.
COCc1cc(=O)n2[nH]c(-c3ccsc3-n3c(C)ccc3C)cc2n1,0,53,6,57,.,.
COc1ccc(-c2cc(C(F)(F)F)nc(N)n2)cc1,3,-4,2,-2,.,.
C[C@@H]1CN(C)C(=O)c2cccc(NS(C)(=O)=O)c2O[C@@H]1CN(C)C,0,.,.,.,.,.
Oc1c(CN2CCCC(C(F)(F)F)C2)cc(Cl)c2ccccc12 (configuration not stated),-12,-2,24*,4,9,12
O=S(=O)(c1ccccc1)N1CC2(C1)[C@@H](c1ccccc1)[C@@H](CO)N2CC1CC1,16,.,.,.,.,.
O=c1c2c3nc4ccccc4nc3n(Cc3ccccc3)c2ncn1Cc1ccco1,.,.,44*,.,96*,95*
O=C(CSc1nnc(COc2ccccc2)n1Cc1ccco1)NCc1ccco1,.,1,37*,10,44*,54*
CN(C)CCNC(=O)c1ccc(COc2ccc(Cl)cc2Cl)cc1,8,2,27*,4,15,2
C[C@@H]1CN([C@H](C)CO)C(=O)c2cc(NC(=O)Nc3cccc4ccccc34)ccc2O[C@@H](C)CCCCO[C@@H]1CN(C)S(=O)(=O)c1ccccc1,-9,.,.,.,.,.
